Results collected from several papers.
Cell line: ACHN
Effect on: cell growth or viability

| SMILES | method | tested at | time | measurement | value |
| --- | --- | --- | --- | --- | --- |
| COc1ccc(-c2ccc(-c3ccc(C(=N)N)nc3)s2)cc1Cl | – | – | – | GI50 | 1.77 µM |
| S=C([S][Au-][P+](CCCCCC[P+]([Au-][S]C(=S)n1cccn1)(c1ccccc1)c1ccccc1)(c1ccccc1)c1ccccc1)n1cccn1 | – | – | – | GI50 | 1.45 µM |
| COc1cccc(Oc2ccccc2NC(=O)CNC(=O)c2cccc3ccccc23)c1 | SRB | – | 48 h | GI50 | 0.398 µM |
| COc1cc(-c2ccc(-c3ccc(C(=N)N)nc3)s2)cc(OC)c1OC | – | – | – | GI50 | 1.73 µM |
| COc1ccc(C(=O)/C=C/c2ccccc2Br)cc1S(N)(=O)=O | SRB | – | 48 h | GI50 | 1.8 µM |
| Cc1cc(C)n(C(=S)[S][Au][PH](CCCCCC[PH]([Au][S]C(=S)n2nc(C)cc2C)(c2ccccc2)c2ccccc2)(c2ccccc2)c2ccccc2)n1 | – | – | – | GI50 | 0.752 µM |
| CC1=CC(=O)C(C(C)C)=CC1=O | CCK-8 | – | 48 h | IC50 | 53 µM |
| COc1ccc(C(=O)/C=C/c2cc3c(cc2Br)OCO3)cc1S(N)(=O)=O | SRB | 10 µM | – | inhibition | 123% |
